Ecoli tolC = blocks growth of E. coli BW25113 tolC mutant. OD615. growth inhibition, % at 10 µM (by protocol). hit rate 2.2% among 65,000. AID 573;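 active means growth inhibition at or above a cutoff equal to the mean over every tested compound plus 3 SD, cut at about 60% in these data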;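 further: growth measured after 20 h incubation at 37 °C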
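Test system: tolC-deleted E. coli BW25113 | Medium: LB with kanamycin 50 µg/mL | Compound dosing: Single concentration, 10 µM final per compound | Schedule: 37 °C, 20 h exposure | Measured by: OD at 615 nm | Evaluation: Percent growth inhibition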
PostGolgi yeast = growth inhibition of a yeast mutant, post-Golgi transport screen. post-Golgi transport phenotypic cell assay. hit rate 0.9% among 98,000. inhibition, % at 10 µM;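 further: yeast cells grown in 1536-well plates; yeast grown about 18 h at 30C before absorbance read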
Ecoli WT expand = growth inhibitors of E. coli BW25113 wild type; OD600 absorbance; growth inhibition, % at 100 µM; hit rate 0.15% among 98,000; AID 710;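 active means growth inhibition above about 50% at one test dose, limit read from the data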;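 further: growth measured after 20 h incubation at 37 °C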
PostGolgi ctrl = yeast control strain growth, post-Golgi counter-screen. hit rate 5% among 98,000. inhibition, % at 10 µM. efflux-deficient yeast background strain, growth absorbance A615, 16 h. AID 738
Calb biofilm kill = kills Candida albicans biofilms. inhibition, % at 6 µM. hit rate 0.14% among 85,000. AID 834. C. albicans biofilm + clotrimazole, Alamar Blue;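 active means inhibition above 20%; inactive means inhibition below 20%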;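 further: preformed 24 hr biofilms exposed to compound for 48 hr; 0% = biofilm without compound and 100% = blank killed by clotrimazole plus chlorhexidine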
PTK2B oligo ant = antagonists of human Pyk2 oligomerization | Q14289 | Q293 cells, Pyk2 FERM NanoBiT luminescence; active compounds read low | z-score (the deposit names both 25 µM and 10 µM) | hit rate 0.83% among 99,000 | AID 1347419;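 active means Z-score of -3 or lower, scaled per plate to the spread of control and sample wells; inactive means z-score above -3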;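 further: negative z-score means lost luminescence so less FERM oligomerization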
An asterisk follows results filed as active; . = not tested or not shown. Compounds with a hit are over-represented: about 6.5% of the library has one in this group of screens. Unless noted, no stated cut-off is given here; in the data, active means inhibition above about 30%; inactive means the rest.

SMILES | Ecoli tolC | PostGolgi yeast | Ecoli WT expand | PostGolgi ctrl | Calb biofilm kill | PTK2B oligo ant
CCOC(=O)CC(=O)CSc1nc2nc(C)cc(C)n2n1 | -8 | -2 | 3 | 30* | 6 | 0.3
CC(C)N(C(=O)CSc1nc2ccccc2n1Cc1ccc(F)cc1)C(C)C | . | . | . | . | 6 | -1.6
CC(C)Sc1nc2c(c(=O)n(C)c(=O)n2C)n1Cc1ccc(Cl)cc1 | 44 | -4 | -1 | 77* | . | -0.47
O=[N+]([O-])c1cccnc1NCCNc1ncc(C(F)(F)F)cc1Cl | . | 5 | -2 | 35* | . | -1.4
Cn1nc(C(=O)N2CCCC2)c2ccccc2c1=O | -16 | -3 | -5 | 30* | 3 | 1.4
O=C1CCCC2=C1C(c1ccc(Cl)cc1)N1C(=O)CCSC1=N2 (stereo not drawn) | . | . | . | . | 10 | -0.39
CCNc1ccc2noc3c2c1C(=O)c1ccccc1-3 | . | . | . | . | 4 | -2.1
Cn1c(=O)c2c(nc(N3CCOCC3)n2CCSc2nc3ccccc3s2)n(C)c1=O | 3 | . | . | . | . | .
CC1=NN(C(N)=S)C(=O)C1N=Nc1ccccc1C (stereo not drawn) | . | 9 | -15 | 30* | 10 | -0.78
Cn1cc(C(=O)c2ccc(Cl)cc2)cc1-c1nc2ccccc2n1C | 54 | 9 | -12 | 40* | 9 | 0.07
Cc1cccnc1NC(=O)Nc1cccs1 | . | 14 | -2 | 8 | 1 | -0.44
CC(C)On1c(SC(C)C)nc2ccccc2c1=O | . | 4 | 12 | 8 | 5 | -0.06
CN(C)CCNS(=O)(=O)c1ccc(Cl)cc1 | -16 | -6 | -2 | -8 | -3 | -0.36
O=C(NCc1ccccc1)c1ccc(OC2CSC2)cc1 | 1 | -5 | -2 | 32* | -1 | -0.07
COc1ccccc1/C=C/C(=O)N1CCOCC1 | . | -9 | 2 | 35* | 4 | -0.26
Nc1c(C(=O)c2ccccc2)sc2snc(SCC(=O)c3ccccc3)c12 | . | 0 | -14 | 9 | . | 0.59
CCCCc1ccc(NS(=O)(=O)c2cccs2)cc1 | . | -4 | 26 | 37* | 1 | -1.8
CCOC(=O)N1CCN(C(=O)CCc2ccc(S(=O)(=O)NCCc3ccccc3)cc2)CC1 | 19 | -7 | -11 | -1 | 5 | 0.57
COC(=O)c1ccc(Cc2ccc(C(=O)OC)o2)o1 | -4 | 8 | 7 | 36* | . | 0.69
COc1ccc(OC)c(C(c2nnnn2C2CCCC2)N2CCN(c3ccc(F)cc3)CC2)c1 (stereo not drawn) | 10 | -10 | -18 | 6 | 6 | -3.2*
Cc1ccc(CSc2ncnc3c2cnn3Cc2ccccc2)cc1 | . | 1 | 1 | 3 | -1 | 0.56
CCn1c2ccccc2c2cc(NC(C)=O)ccc21 | . | -5 | -16 | 13 | 44* | -0.54
Cc1c(/C=N/NC(=O)c2ccc3c(c2)OCO3)cnn1C | . | 4 | 0 | 6 | . | -0.12
CC(C)C(C)(C#N)NC(=O)CSc1nnc(C(F)(F)F)n1C (stereo not drawn) | . | 4 | 0 | 6 | -2 | -0.34
O=C(COc1ccccc1Br)NCc1ccccn1 | . | -6 | 9 | 32* | 1 | 0.07
SMILES | Ecoli tolC | PostGolgi yeast | Ecoli WT expand | PostGolgi ctrl | Calb biofilm kill | PTK2B oligo ant
c1ccc(Cn2ncc3c(NCc4ccco4)ncnc32)cc1 | 6 | -5 | -3 | -11 | 6 | 0.24
Cc1cc(-c2sccc2C)nc(-n2cccc2)n1 | . | -2 | 4 | 8 | . | 0.01
O=C(CN(CCc1ccccc1)C(=O)Cn1nnc(-c2cccs2)n1)NCc1ccco1 | 9 | -4 | -12 | 11 | -5 | -0.83
Cc1onc(-c2ccccc2Cl)c1C(=O)N1CCN=C1SCc1cccnc1 | 8 | -5 | -7 | 9 | . | -0.28
CCC(C)C(NC(=O)c1ccccc1NC(=O)c1ccco1)C(=O)NC1CCCCC1 (stereo not drawn) | 9 | 2 | -2 | 21 | 3 | 1.4
CCOc1ccc(-c2n[nH]c(C)c2Oc2ccc(OC)cc2)c(O)c1 | 95* | 12 | 9 | 33* | 7 | -3.1*
COc1ccc(NC(=O)C2CCCN2S(=O)(=O)c2cccc3cccnc23)c(OC)c1 (stereo not drawn) | 4 | 97* | 3 | 95* | 4 | .
COc1ccc(OC)c(S(=O)(=O)N2CCC(C(=O)NCCc3ccccc3)CC2)c1 | . | 19 | -1 | 6 | 2 | 1.1
C/C=C/Cn1c(SC)nc2c1c(=O)[nH]c(=O)n2C | 12 | -11 | 5 | -7 | 7 | 1.5

Screening results (PubChem BioAssay)
